In the library only some 2.8% were active in any assay of this set; here they are far more common.
NPY-Y1 antag – NPY-Y1 (human) receptor antagonism; AID 1040; inhibition, % at 3.6 µM; actives 1% (n = 200,000); HEK293-CNG Y1 cells, membrane potential fluorescence; NPY at EC95, then isoproterenol; P25929;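 active = inhibition above the campaign mean inhibition of all tested compounds plus 3 SD, cut at about 20% in these data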;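 note: 0% = DMSO wells given NPY plus isoproterenol and 100% = isoproterenol alone without NPY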
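material = HEK293 cells with Y1 receptor plus CNG channel | also added = NPY 25 nM then isoproterenol 1 µM plus Ro 20-1724 25 µM | schedule = dye 3 h, compound 60 min room temperature, stimulation 45 min | measured by = membrane potential fluorescence | benchmarks = high control isoproterenol alone, low control NPY with isoproterenol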
EP2 antag – blocks the human prostaglandin E2 receptor EP2 | C6 glioma cells expressing human EP2, cAMP TR-FRET; cells stimulated with saturating PGE2 | inhibition, % at 25 µM | actives 0.52% (n = 260,000);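 active = percent inhibition above 40 after rounding to a whole number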;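 note: rat C6 glioma host cells with rolipram phosphodiesterase inhibitor present; the protocol text gives 20 µM as final concentration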
Target sequence (P43116 whole entry, looked up): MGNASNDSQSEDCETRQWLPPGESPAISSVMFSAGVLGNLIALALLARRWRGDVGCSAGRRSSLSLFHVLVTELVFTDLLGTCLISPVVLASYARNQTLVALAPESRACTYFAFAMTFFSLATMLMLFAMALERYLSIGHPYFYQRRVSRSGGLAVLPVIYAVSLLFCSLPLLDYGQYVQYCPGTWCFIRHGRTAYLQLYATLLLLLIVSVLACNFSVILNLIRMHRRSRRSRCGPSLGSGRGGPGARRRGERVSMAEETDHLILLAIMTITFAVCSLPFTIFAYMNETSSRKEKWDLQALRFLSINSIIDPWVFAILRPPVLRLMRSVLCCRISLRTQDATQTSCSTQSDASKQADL
EP2 modulator – modulators of human EP2 prostaglandin E2 receptor | AID 940 | P43116 | induction, % at 25 µM | EP2-expressing cells, cAMP HTRF FRET, PGE2 co-stimulation | actives 0.83% (n = 260,000);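 active = compounds whose cAMP rise, as percent of the full-agonist control response, exceeds 60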;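 note: rat C6 glioma line stably carrying human EP2 under a CMV promoter; the protocol text gives 20 µM as final concentration; 100% = response of wells given 1 µM PGE2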
NPY-Y2 antag – antagonists of human neuropeptide Y receptor Y2; P49146; NPY-Y2 expressing cells, antagonist mode; inhibition, % at 2.7 µM; actives 0.99% (n = 140,000); in the data active = inhibition above about 17%;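 note: 0% = vehicle with agonist challenge and 100% = reference antagonist with challenge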
NPY-Y2 PAM-ag – potentiates or activates human NPY-Y2 receptor | cells expressing NPY-Y2, potentiator/agonist read-out | P49146 | actives 0.45% (n = 220,000) | activation, % at 3.6 µM | AID 1359; in the data active = activation above about 27%;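 note: cells stimulated with NPY near EC25 plus isoproterenol at EC100; 0% = vehicle plus submaximal agonist and 100% = vehicle plus saturating agonist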
NPY-Y1 PAM-ag – potentiators or agonists of human neuropeptide Y receptor Y1; NPY-Y1 expressing cells, potentiator/agonist activation; actives 0.37% (n = 220,000); activation, % at 3.6 µM; in the data active = activation above about 33%, passing the limit was not always enough;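 note: cells stimulated with NPY at EC10 then isoproterenol at EC100; 0% = low agonist plus stimulus and 100% = saturating agonist plus stimulus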
An asterisk follows results filed as active; · = no result given; ! = not confirmed by another sample.

SMILES	NPY-Y1 antag	EP2 antag	EP2 modulator	NPY-Y2 antag	NPY-Y2 PAM-ag	NPY-Y1 PAM-ag
Cc1ccc(NC(=O)c2cc(N3C(=O)C=CC3=O)ccc2N2CCOCC2)cc1	-0.8	117.7*	-71.7	·	-3.5	-5.0
COc1ccc(CC(=O)NNC(=O)COc2ccc3ccccc3c2)cc1	9.9	102.8*	-76.7	8.2	-9.7	1.5
CC(C)(C)NC(=O)CN1N=C(c2ccccc2)Cn2c(cc3sccc32)C1=O	·	·	-18.2	·	·	·
COC(=O)[C@H]1CN(C(=O)c2cccs2)C[C@@H]1c1ccccc1F	·	·	7.3	·	·	·
Cc1cccc2cc3ccc4ccccc4c3cc12	·	12.9	14.7	·	·	·
COC(=O)N(NC(=O)C(O)(c1ccccc1)c1ccccc1)c1ccc(C)cc1	30.9*	5.9	33.0	20.9*	-17.0	-0.9
COc1ccc2c(c1)CCc1c(-c3noc4c3CCc3cc(OC)ccc3-4)noc1-2	·	45.0*	-6.5	·	·	·
O=C(c1ccc2c(c1)OCO2)N(CC1CCCO1)C1(C(=O)NC2CCCCC2)CCCCC1 (centres undefined)	21.9*	6.6	23.4	29.4*	-6.5	-9.9
COc1ccc(NC(=O)CCCC2CCCCC2)cc1S(=O)(=O)N1CCCCC1	29.2*	16.2	2.0	17.7*	-6.9	-17.0
CO/N=C/C(=N\Nc1ccc(C)cc1)C(=O)c1ccc(OC)cc1	-0.2	16.0	48.8	1.4	2.9	12.3
Cc1cc(Oc2ccc(Br)cc2)nc(SCC(=O)c2ccccc2)n1	52.2*	9.3	33.5	38.8*	-56.2	-71.7
Cc1ccc(N=c2ssnc2Cl)cc1	-3.8	134.3*	-46.9	2.3	4.5	0.2
O=C(COc1ccc2ccccc2c1CN1CCOCC1)N1CCc2ccccc21	21.8*	3.3	-13.7	27.6*	26.4	16.1
Cc1nc(N2CCCCC2)c2c(C)c(C(=O)Nc3cccc(C(F)(F)F)c3)sc2n1	18.8	18.6	4.8	·	-6.3	-1.9
COc1cc2c(cc1OC)C(=S)NC(C)(C)C2	-2.6	11.1	1.0	7.7	46.1*	103.3*
COC(=O)C(Nc1ccccc1Cl)(c1cc(C)c(O)c(C)c1)C(F)(F)F (centres undefined)	-2.5	12.7	-11.4	3.0	-5.3	12.2
CN1CCN(CC(=O)N2CCn3c4c(c5cc(C6CCCCC6)ccc53)CCCC42)CC1 (centres undefined)	-8.5	91.4*	-34.1	0.8	22.6	2.5
CCCn1c(=O)c(C(=O)NCCc2ccc(OC)cc2)c(O)c2ccccc21	·	9.0	70.8*	·	·	·
Cc1cccc(Oc2nc(-c3ccncc3)nc3ccccc23)c1	·	5.5	71.2*	·	-31.4	-32.5
O=C(CCc1ccc(O)cc1)c1c(O)cc(O)cc1O	·	9.1	-3.5	·	·	·
Cc1cc(Br)ccc1NC(=O)CN1C(=O)C2C3CC(c4ccccc4)C(C3)C2C1=O (centres undefined)	-21.7	·	-8.7	-5.9	53.2*	67.2*
Cc1ccc(-n2c(C)cc(C=C(C#N)C#N)c2C)cc1	31.7*	23.2	46.5	18.2*	-13.1	-25.2
COc1ccc(NC(=O)CSc2nc3c(cc2C#N)CCCC3)cc1OC	·	7.0	-48.7	·	·	·
Cc1ccc(-c2nnn(CC(=O)N(Cc3cccs3)C(C(=O)NC(C)(C)C)c3ccc(C)o3)n2)o1 (centres undefined)	35.1*	4.2	40.5	39.6*	-80.5	-112.5
CCCSc1nc(C)nc2c1c(=O)n(C)c(=O)n2C	0.3	10.1	24.7	1.0	-1.9	2.1
SMILES	NPY-Y1 antag	EP2 antag	EP2 modulator	NPY-Y2 antag	NPY-Y2 PAM-ag	NPY-Y1 PAM-ag
COC(=O)c1cc2sccc2n1CC(=O)N1CCCc2ccccc21	-0.6	5.0	30.5	4.9	0.2	-1.5
CN(C)S(=O)(=O)c1ccc(Nc2ccc(O)c3c2C(=O)c2c([N+](=O)[O-])ccc(O)c2C3=O)cc1	·	58.8*	-34.0	·	·	·
Cc1ccccc1Cn1c(=N)n(CC(O)c2ccco2)c2ccccc21 (centres undefined)	25.4*	23.7	-62.5	22.8*	-7.3	-21.3
CCOc1ccc(Nc2nc(NCC3CCCO3)c3ccccc3n2)cc1 (centres undefined)	16.3	52.1*	-71.6	·	13.7	-9.6
O=C(COC(=O)C(Cc1ccccc1)NC(=O)c1ccco1)NC1CC1 (centres undefined)	1.4	5.8	39.2	-1.3	10.5	2.8
CCSc1nnc(NC(=O)NC(C)(C(F)(F)F)C(F)(F)F)s1	-2.1	4.6	-9.9	0.5	11.2	1.5
CCOc1ccc2[nH]c(=O)c(CN(CCCO)C(=O)c3ccccc3OC)cc2c1	·	22.2	-9.3	·	·	·
O=C(N/C(=C/c1cccc(Br)c1)c1nc(=S)[nH][nH]1)c1ccccc1	-13.1	5.8	-0.8	-3.3	25.5*	51.2*
O=C(O)c1ccc(-c2ccco2)n1Cc1ccccc1	15.9	18.2	6.2	11.8	-0.1	-11.6
CN(C)c1ncc(S(=O)(=O)c2ccccc2)c(-c2ccc(Cl)cc2Cl)n1	4.2	·	64.6*	6.5	12.0	-4.2
O=C(CNCC1CCCO1)Nc1ccccc1N1CCOCC1 (centres undefined)	-1.4	1.0	12.0	2.0	3.4	41.8*
COCc1cc(C)nc(SCc2cccc3ccccc23)c1C#N	·	15.4	47.1	·	·	·
CCc1ccc2[nH]c(=O)c(C(c3nnnn3C(C)(C)C)N3CCN(Cc4ccccc4)CC3)cc2c1 (centres undefined)	·	10.2	-33.4	·	·	·
CCCC(c1nnnn1C1CCCCC1)N(Cc1ccco1)Cc1cc2cc(C)c(C)cc2[nH]c1=O (centres undefined)	·	8.5	71.8*	·	·	·
CCOC(=O)c1c(NC(=O)c2ccc(Cl)s2)sc(C)c1C	·	13.2	·	·	·	·
CN1C(=O)c2cccc(N(C)C)c2C1=O	2.5	7.9	-17.4	0.4	-2.8	-5.8
CCN(CC)C(=O)Cn1cc(C(=O)C(C)(C)C)c2ccccc21	·	9.1	-44.6	·	·	·
Cc1ccccc1C1C(C#N)=C(N)NC(S)=C1C#N (centres undefined)	·	14.3	70.6*	·	·	·
COc1cc(/C=N/NC(N)=S)ccc1OCC(=O)Nc1ccc(C)c(C)c1	-2.3	11.7	-13.7	-2.9	-8.5	-6.3
O=C(CN1CCC(c2ccncc2)CC1)NCc1ccc2c(c1)OCO2	·	8.3	-43.6	·	·	·
CCN(c1ccccc1)S(=O)(=O)c1ccc(F)cc1C	-1.3	10.5	62.5*	2.2	-9.6	-20.2
CC1CCCN(C(=O)CSc2nnc(-c3cccnc3)n2-c2ccccc2)C1 (centres undefined)	·	10.7	-15.2	·	·	·
CCC(c1nnnn1C1CCCCC1)N(Cc1ccco1)Cc1cc2ccc(OC)cc2[nH]c1=O (centres undefined)	-4.9	5.3	55.8	1.1	1.1	-30.8
O=C1C(=O)c2c(C(=O)c3ccccc3)coc2-c2ccccc21	-1.8	45.0*	-33.1	0.5	6.9	-13.1
CCOc1cccc(/C(O)=C2/C(=O)C(=O)N(Cc3ccncc3)C2c2ccc(C)o2)c1 (centres undefined)	·	12.5	20.3	·	·	·
CCOC(=O)Cn1c(C(F)(F)F)nc2nc(Cl)c(Cl)nc21	·	40.0*	-33.1	·	·	·

High-throughput results deposited in PubChem BioAssay by several laboratories.
